# Published values collected from several papers.
# Compare with care: the assays were run in different laboratories.
# RPS6KA6 N-terminal kinase domain: Ribosomal protein S6 kinase alpha-6, N-terminal kinase domain (RPS6KA6, Homo sapiens, UniProt Q9UK32)
# RPS6KA6 C-terminal kinase domain: Ribosomal protein S6 kinase alpha-6, C-terminal kinase domain (RPS6KA6, Homo sapiens, UniProt Q9UK32)
# RPS6KA6: Ribosomal protein S6 kinase alpha-6 (RPS6KA6, Homo sapiens, UniProt Q9UK32)
Compound,target,test,conditions,endpoint,value
COc1cc(Nc2ncc(F)c(Nc3ccc4c(n3)NC(=O)C(C)(C)O4)n2)cc(OC)c1OC,RPS6KA6 N-terminal kinase domain,"binding, competition with immobilised ligand",10 µM,inhibition,70%
Nc1ncc(-c2nc(N3CCOCC3)nc(N3CCOCC3)n2)c(C(F)F)n1,RPS6KA6 C-terminal kinase domain,"binding, competition with immobilised ligand",10 µM,remaining binding,94%
O=c1[nH]c2ccccc2n1C1CCN(Cc2ccc(-c3[nH]c4cc5ncnc5cc4nc3-c3ccccc3)cc2)CC1,RPS6KA6,cell-free assay,0.5 µM,remaining signal,109%
Cn1cc(-c2cccc(N3CCc4c(sc5c4CC(C)(C)C5)C3=O)c2CO)cc(Nc2ccncn2)c1=O,RPS6KA6,"enzyme activity, inhibitor",1 µM,inhibition,9%
Cc1nn(C)cc1-c1nc2c(N3CCN(Cc4ccc(Cl)cc4)CC3)c(Cl)cnc2[nH]1,RPS6KA6 N-terminal kinase domain,"binding, competition with immobilised ligand",1 µM,remaining binding,66%
Cn1cncc1[C@](O)(COc1ccc(C#N)cc1-c1ccc(OC(F)(F)F)cc1)c1ccc(C#N)cc1,RPS6KA6 N-terminal kinase domain,"cell-free assay, competition with immobilised ligand",1 µM,remaining binding,91%
CC(C)(C)c1cc(C=C(C#N)C#N)cc(Br)c1O,RPS6KA6,"enzyme activity, inhibitor",0.5 µM,remaining activity,101%
N#CC1(c2ccccn2)CCN(Cc2cc(C(=O)O)c(=O)n3ccccc23)CC1,RPS6KA6 C-terminal kinase domain,"cell-free assay, competition with immobilised ligand",1 µM,remaining binding,97%
Cn1cc(-c2cc(F)cc(N3CCn4c(cc5c4CCCC5)C3=O)c2CO)cc(Nc2ccc(N3CCN(C4COC4)CC3)cn2)c1=O,RPS6KA6,"enzyme activity, inhibitor",0.1 µM,inhibition,2%
